Measurements published in ChEMBL document CHEMBL5046307 (ACS Med Chem Lett, 2022).
Values after ≈ are worked out from the molar mass of the structure shown.

Columns and labels:
Cytochrome P450 3A4 = Cytochrome P450 3A4 (Homo sapiens, UniProt P08684); test: Inhibition of CYP3A4 in human liver microsomes using midazolam as substrate by LC-MS/MS analysis
[1] = Inhibition of dog electron transport chain complex 1 assessed as reduction in cellular ATP measured after 24 hrs by celltiter-glo assay; details: Canis lupus familiaris
[2] = molecular target: Voltage-gated inwardly rectifying potassium channel KCNH2 (Homo sapiens, UniProt Q12809); test: Inhibition of human ERG by patch-clamp assay
Voltage-gated inwardly rectifying potassium channel KCNH2, sequence (Q12809 whole entry): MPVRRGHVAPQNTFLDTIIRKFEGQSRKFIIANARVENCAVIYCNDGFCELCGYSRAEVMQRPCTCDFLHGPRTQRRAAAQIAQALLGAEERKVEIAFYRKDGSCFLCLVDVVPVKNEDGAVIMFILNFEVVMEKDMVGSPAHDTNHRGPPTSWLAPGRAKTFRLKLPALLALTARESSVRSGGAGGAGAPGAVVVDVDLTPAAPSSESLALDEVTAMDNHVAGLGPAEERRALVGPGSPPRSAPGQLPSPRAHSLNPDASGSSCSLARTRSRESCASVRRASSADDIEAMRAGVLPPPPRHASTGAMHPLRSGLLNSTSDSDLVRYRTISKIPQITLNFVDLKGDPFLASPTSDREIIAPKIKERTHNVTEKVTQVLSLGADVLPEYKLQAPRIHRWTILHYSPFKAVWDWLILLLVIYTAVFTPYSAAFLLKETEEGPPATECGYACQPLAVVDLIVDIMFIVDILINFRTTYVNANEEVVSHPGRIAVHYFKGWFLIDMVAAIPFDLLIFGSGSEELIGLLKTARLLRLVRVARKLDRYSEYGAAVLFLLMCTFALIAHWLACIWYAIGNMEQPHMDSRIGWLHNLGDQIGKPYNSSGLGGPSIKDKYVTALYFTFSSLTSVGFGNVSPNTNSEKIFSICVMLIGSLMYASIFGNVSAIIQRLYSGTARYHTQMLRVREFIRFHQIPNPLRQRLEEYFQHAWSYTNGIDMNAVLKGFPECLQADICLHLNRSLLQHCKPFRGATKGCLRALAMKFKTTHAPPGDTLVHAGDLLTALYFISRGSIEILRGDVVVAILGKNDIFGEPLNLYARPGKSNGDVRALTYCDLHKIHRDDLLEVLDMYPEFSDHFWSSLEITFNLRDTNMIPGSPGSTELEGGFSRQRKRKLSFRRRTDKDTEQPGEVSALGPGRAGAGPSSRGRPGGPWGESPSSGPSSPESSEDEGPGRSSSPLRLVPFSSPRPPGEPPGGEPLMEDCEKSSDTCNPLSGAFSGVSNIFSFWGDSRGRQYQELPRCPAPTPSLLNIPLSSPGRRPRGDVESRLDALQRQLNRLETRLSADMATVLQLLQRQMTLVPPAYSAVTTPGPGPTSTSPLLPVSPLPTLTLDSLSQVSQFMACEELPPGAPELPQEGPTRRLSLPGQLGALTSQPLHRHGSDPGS

[3] = AUC in Wistar rat plasma at 0.8 mg/kg, po by LC-MS/MS analysis; assay type: ADME, organism-based; set-up: dose 0.8 mg/kg; details: in vivo
[4] = Metabolic stability in rat hepatocyte assessed as maximum bioavailability measured up to 90 mins by LC-MS/MS analysis; assay type: ADME; details: rat hepatocytes, read-out: Fmax
[5] = Solubility of the compound at pH 6.5; details: buffer
[6] = Apparent permeability across apical to basolateral side in human Caco2 cells assessed as drug recovery at 2 uM and measured for 2 hrs by LC-MS/MS analysis; details: Caco-2
[7] = Efflux ratio of apparent permeability across basolateral to apical side over apical to basolateral side in human Caco2 cells at 2 uM incubated for 2 hrs by LC-MS/MS analysis; details: Caco-2
Cytochrome P450 2C9 = Cytochrome P450 2C9 (Homo sapiens, UniProt P11712); test: Inhibition of CYP2C9 in human liver microsomes using diclofenac as substrate by LC-MS/MS analysis
Cytochrome P450 2C9, sequence (P11712 whole entry): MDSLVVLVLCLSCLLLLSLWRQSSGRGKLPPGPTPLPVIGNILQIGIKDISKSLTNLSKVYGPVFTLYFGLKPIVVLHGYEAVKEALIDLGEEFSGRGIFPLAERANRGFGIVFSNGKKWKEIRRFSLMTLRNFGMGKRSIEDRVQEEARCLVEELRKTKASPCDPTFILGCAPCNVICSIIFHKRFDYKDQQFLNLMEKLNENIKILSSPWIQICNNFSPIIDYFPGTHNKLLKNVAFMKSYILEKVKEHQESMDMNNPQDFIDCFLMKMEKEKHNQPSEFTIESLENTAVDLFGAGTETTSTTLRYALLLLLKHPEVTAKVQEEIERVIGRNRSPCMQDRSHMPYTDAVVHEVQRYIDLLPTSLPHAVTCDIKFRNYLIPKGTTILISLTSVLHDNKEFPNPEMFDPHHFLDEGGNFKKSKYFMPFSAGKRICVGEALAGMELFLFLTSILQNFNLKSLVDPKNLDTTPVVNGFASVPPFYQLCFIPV

[8] = Inhibition of mouse electron transport chain complex 1 assessed as reduction in cellular ATP measured after 24 hrs by celltiter-glo assay
[9] = Oral bioavailability in Wistar rat plasma at 0.8 mg/kg by LC-MS/MS analysis; assay type: ADME, organism-based
[10] = Plasma protein binding in mouse assessed as fraction unbound incubated for 6 to 8 hrs by LC-MS/MS analysis; assay type: ADME, cell-free; details: time 6-8 hrs
Cytochrome P450 1A2 = molecular target: T1, Cytochrome P450 1A2 (Homo sapiens, UniProt P05177); test: Inhibition of CYP1A2 in human liver microsomes using phenacetin as substrate by LC-MS/MS analysis
T1 sequence (P05177 whole entry): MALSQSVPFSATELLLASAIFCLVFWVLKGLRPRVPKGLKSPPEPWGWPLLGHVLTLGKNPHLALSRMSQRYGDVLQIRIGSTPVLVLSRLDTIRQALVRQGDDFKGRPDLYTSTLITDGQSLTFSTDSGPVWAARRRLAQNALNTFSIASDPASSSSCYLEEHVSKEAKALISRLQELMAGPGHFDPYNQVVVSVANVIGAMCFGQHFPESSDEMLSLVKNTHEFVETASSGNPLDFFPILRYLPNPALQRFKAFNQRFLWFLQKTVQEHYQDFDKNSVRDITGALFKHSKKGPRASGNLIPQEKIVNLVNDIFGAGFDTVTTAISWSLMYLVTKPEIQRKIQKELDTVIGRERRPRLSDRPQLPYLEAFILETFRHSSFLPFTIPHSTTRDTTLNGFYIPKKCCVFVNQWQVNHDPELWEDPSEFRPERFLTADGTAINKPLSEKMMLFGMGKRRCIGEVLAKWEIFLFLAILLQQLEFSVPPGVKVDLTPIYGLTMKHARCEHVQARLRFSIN

[11] = Lipophilicity, logD of compound; details: octanol/water
Cytochrome P450 2C8 = molecular target: T2, Cytochrome P450 2C8 (Homo sapiens, UniProt P10632); test: Inhibition of CYP2C8 in human liver microsomes using amodiaquine as substrate by LC-MS/MS analysis
T2 sequence (P10632 whole entry): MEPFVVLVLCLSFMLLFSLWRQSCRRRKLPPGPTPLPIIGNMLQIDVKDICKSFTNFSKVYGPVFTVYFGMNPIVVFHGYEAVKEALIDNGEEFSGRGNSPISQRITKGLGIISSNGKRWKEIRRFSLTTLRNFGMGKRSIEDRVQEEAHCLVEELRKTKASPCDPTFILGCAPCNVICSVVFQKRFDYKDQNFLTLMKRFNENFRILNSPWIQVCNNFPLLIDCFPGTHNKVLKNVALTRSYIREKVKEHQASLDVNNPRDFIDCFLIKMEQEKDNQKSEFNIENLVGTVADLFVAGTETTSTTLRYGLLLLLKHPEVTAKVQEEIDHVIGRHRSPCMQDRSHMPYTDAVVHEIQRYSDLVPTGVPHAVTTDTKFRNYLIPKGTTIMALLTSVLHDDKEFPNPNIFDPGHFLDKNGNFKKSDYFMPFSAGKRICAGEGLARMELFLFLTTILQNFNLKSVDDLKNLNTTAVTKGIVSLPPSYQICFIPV

Cytochrome P450 2D6 = Cytochrome P450 2D6 (Homo sapiens, UniProt P10635); test: Inhibition of CYP2D6 in human liver microsomes using dextromethorphan as substrate by LC-MS/MS analysis
Cytochrome P450 2D6, sequence (P10635 whole entry): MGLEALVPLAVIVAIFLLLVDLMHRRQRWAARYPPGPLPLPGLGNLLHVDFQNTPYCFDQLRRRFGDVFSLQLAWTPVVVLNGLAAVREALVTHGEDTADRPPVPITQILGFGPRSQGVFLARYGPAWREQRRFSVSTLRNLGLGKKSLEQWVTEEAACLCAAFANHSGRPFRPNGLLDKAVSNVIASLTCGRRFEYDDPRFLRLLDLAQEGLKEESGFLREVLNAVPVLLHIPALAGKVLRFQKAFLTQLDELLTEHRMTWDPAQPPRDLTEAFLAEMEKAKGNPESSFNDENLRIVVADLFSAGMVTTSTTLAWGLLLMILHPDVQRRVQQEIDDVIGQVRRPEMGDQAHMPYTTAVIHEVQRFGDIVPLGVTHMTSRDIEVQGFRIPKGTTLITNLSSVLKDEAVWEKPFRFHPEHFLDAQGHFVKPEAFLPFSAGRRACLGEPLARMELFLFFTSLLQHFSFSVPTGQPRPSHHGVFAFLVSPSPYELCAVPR

[12] = Half life in Wistar rat plasma at 0.4 mg/kg, iv by LC-MS/MS analysis; assay type: ADME, organism-based
[13] = Volume of distribution at steady state in Wistar rat plasma at 0.4 mg/kg, iv by LC-MS/MS analysis; assay type: ADME, organism-based; details: read-out: Vdss
[14] = Clearance in male Wistar rat blood at 0.4 mg/kg, iv by LC-MS/MS analysis
[15] = molecular target: T3, Nuclear receptor subfamily 1 group I member 2 (Homo sapiens, UniProt O75469); test: Transactivation of PXR (unknown origin) expressed in human DPX2 cells co-expressing luciferase gene under control of CYP3A4 promoter assessed as increase in luciferase activity incubated for 24 hrs by luminescence based analysis; details: dpx2, 24 h
T3 sequence (O75469 whole entry): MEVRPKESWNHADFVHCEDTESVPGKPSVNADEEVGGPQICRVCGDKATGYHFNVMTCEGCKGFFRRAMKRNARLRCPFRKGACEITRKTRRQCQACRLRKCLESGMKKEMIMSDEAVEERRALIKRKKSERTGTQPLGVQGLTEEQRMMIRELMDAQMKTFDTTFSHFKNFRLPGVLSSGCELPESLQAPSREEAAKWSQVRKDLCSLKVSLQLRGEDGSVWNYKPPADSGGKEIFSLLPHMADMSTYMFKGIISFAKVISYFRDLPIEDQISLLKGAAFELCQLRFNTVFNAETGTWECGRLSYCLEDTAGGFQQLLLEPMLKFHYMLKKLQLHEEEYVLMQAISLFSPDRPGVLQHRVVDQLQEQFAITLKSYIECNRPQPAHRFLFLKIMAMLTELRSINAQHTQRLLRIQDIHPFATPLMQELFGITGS

[16] = Inhibition of human electron transport chain complex 1 in human NCI-H1299 cells assessed as reduction in cellular ATP level measured after 24 hrs by CellTiter-Glo assay; assay type: cell-based; details: Homo sapiens, NCI-H1299, 24 h
Summary of the method: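 ATP-dependent luciferase luminescence read in H1299 cells, first without (M1) and then after adding the complex II substrate succinate (M2), to separate complex I block from downstream respiratory-chain inhibition or uncoupling.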

[17] = Inhibition of rat electron transport chain complex 1 assessed as reduction in cellular ATP measured after 24 hrs by celltiter-glo assay

Cytochrome P450 3A4, sequence (P08684 whole entry): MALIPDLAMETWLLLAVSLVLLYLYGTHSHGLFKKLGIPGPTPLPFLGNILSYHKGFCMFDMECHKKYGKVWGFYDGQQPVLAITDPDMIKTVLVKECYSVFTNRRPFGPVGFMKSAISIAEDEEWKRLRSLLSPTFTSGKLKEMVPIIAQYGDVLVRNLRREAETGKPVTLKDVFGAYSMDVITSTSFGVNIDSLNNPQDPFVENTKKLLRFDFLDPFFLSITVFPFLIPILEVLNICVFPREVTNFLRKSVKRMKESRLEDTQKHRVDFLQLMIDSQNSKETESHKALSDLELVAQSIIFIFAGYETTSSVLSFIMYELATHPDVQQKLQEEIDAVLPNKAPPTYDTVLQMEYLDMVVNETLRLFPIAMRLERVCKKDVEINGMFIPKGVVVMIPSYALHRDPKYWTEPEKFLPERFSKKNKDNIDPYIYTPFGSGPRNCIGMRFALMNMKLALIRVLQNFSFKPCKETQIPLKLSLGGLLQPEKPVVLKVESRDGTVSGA

IC50 (Cytochrome P450 3A4): > 20 µM | AUC [3]: 3.1 kg·h/L | Fh at 1.5 h [4]: 81% | solubility [5]: 1.6 µg/mL (≈ 3.85 µM) | Papp A→B at 2 h, 2 µM [6]: 9.2 ×10⁻⁶ cm/s | efflux ratio at 2 h, 2 µM [7]: 0.44 | IC50 (Cytochrome P450 2C9): 15 µM | bioavailability [9]: 76% | Fu [10]: 0.43% | IC50 (Cytochrome P450 1A2): > 20 µM | logD [11]: 2.8 | IC50 (Cytochrome P450 2C8): 7.8 µM | IC50 (Cytochrome P450 2D6): > 20 µM | half-life [12]: 6.2 h | Vd [13]: 2.2 L/kg | clearance [14]: 6.67 mL/min/kg | MEC [15]: > 50 µM
Structure (SMILES): c1ccc2oc(-c3csc(C4CCN(Cc5nc6ncccc6[nH]5)CC4)n3)cc2c1
IC50 [1]: 0.047 µM | IC50 [2]: 3 µM | IC50 [8]: 0.038 µM | IC50 [16]: 0.079 µM | IC50 [17]: 0.027 µM
